From PubChem
Exocytosis inh – LAMP-1 surface exposure blockers, TALL-104 cells – cell-based, flow cytometry, MLPCN library, primary screen; inhibition, % at 10 µM; TALL-104 LAMP-1 surface exposure; cells stimulated with thapsigargin and PMA; 360,000 tested, 0.66% active;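 active = inhibition above about 55%, limit read from the data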
PGE2 EP2 inh – human EP2 receptor antagonists, primary screen, TR-FRET cAMP, C6 glioma cells; inhibition, % at 25 µM; Prostaglandin E2 receptor EP2 subtype (Homo sapiens), P43116; 260,000 tested, 0.52% active; C6 glioma cells expressing human EP2; cells stimulated with saturating PGE2;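 active = percent inhibition above 40 after rounding to a whole number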;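 also: rat C6 glioma host cells with rolipram phosphodiesterase inhibitor present; the protocol text gives 20 µM as final concentration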
Target sequence (P43116 whole entry, looked up): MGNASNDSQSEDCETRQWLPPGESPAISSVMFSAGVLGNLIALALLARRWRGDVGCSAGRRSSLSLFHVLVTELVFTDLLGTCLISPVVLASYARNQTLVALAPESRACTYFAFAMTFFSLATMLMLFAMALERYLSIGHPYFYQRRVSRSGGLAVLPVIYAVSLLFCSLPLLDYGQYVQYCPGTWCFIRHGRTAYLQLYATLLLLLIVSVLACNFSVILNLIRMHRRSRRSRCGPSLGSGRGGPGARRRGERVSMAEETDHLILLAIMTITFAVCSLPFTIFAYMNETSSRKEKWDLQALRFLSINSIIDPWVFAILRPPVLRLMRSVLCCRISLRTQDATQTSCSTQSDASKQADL
T cell modulator – modulators of CD8 T cell-vesicle binding, primary screen, mouse 2C CD8+ T cells, flow cytometry. 2C CD8+ T cell-vesicle binding; hits give low values. response (vesicle binding), % at 7 µM. 330,000 tested, 0.068% active. AID 2052, 2009;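 active = response, share of CD8 T cells binding vesicles, and their 90th percentile fluorescence all below set limits, cut at about 80% in these data, passing the limit was not always enough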;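 also: values below 100% mean blocked vesicle binding to the CD8+ T cells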
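incubation = binding step 1.5 h, 37 °C, antibody labelling 20 min, ice | test system = 2C mouse CD8+ T cells | read-out basis = percent CD8+ FL2 mean versus row control | controls = Peptide-free naked vesicles (low) and QL9 vesicles with 0.7% DMSO vehicle (high) | detection = flow cytometry of vesicle-bound cells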
MC4R antagonist – MC4R antagonists of cAMP signaling, primary screen, cell-based, TR-FRET, antagonist arm of biased-ligand search; inhibition, % at 6.5 µM; Melanocortin receptor 4 (Homo sapiens), P32245; 360,000 tested, 0.48% active; AID 540295, 2011; MC4R-expressing cells, MTII-stimulated cAMP, LANCE TR-FRET;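 active = inhibition above its plate's cutoff, the mean of tested wells on that plate plus 3 SD, cut at about 29% in these data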;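 also: 0% = Melanotan II alone and 100% = Melanotan II plus saturating MCL0020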
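Material: human MC4R-expressing U2OS cells. Probe or stimulus: Melanotan II challenge. Dosing: 6.5 µM single dose. Times: 30-min compound, 1-h challenge, 1-h detection, room temperature. Technique: TR-FRET with Eu-cAMP and labeled anti-cAMP, 671 nm. Replication: singlicate.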
EP2 modulator – EP2 receptor modulators, cAMP readout, primary screen, cell-based, HTRF cAMP, PGE2 stimulation; induction, % at 25 µM; AID 940, 2007; EP2-expressing cells, cAMP HTRF FRET, PGE2 co-stimulation; 260,000 tested, 0.83% active;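 active = compounds whose cAMP rise, as percent of the full-agonist control response, exceeds 60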;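 also: rat C6 glioma line stably carrying human EP2 under a CMV promoter; the protocol text gives 20 µM as final concentration; 100% = response of wells given 1 µM PGE2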
MC4R ag barr – MC4R agonists recruiting beta-arrestin, primary screen, cell-based, luminescence, agonist arm of biased-ligand search. Melanocortin receptor 4 (Homo sapiens), P32245. U2OS MC4R beta-arrestin complementation; percent of melanotan II response, DMSO zero. activation, % at 8.9 µM. 360,000 tested, 0.98% active;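 active = activation above a per-plate cutoff, the mean activation of sample wells on that plate plus 3 SD, cut at about 8% in these data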
* = called active by the depositor; i = inactive; / = no result shown; ! = not active in a repeat. Rows were chosen to be rich in hits. Some 2.6% of all compounds tested hit in one or more screens of this group.

SMILES | Exocytosis inh | PGE2 EP2 inh | T cell modulator | MC4R antagonist | EP2 modulator | MC4R ag barr
O=C1c2ccccc2C(=O)c2c1ccc(N1C(=O)c3ccccc3C1=O)c2-c1c(N2C(=O)c3ccccc3C2=O)ccc2c1C(=O)c1ccccc1C2=O | / | 45* | / | / | 0 | /
COc1ccc(C(=O)NCCOc2ccccc2)cc1S(=O)(=O)N1CCOCC1 | -2 | / | 441 | 1 | / | -2
C=CCn1c(=O)c2ccccc2n2c(SCC(C)=O)nnc12 | 5 | / | 216 | 24 | / | -2
O=C(O)CNS(=O)(=O)c1ccc2c(c1)Cc1cc(S(=O)(=O)NCC(=O)O)ccc1-2 | -2 | / | 443 | -9 | / | -1
COc1ccc(CNc2ncnc3c2[nH]c2cc(OC)c(OC)cc23)cc1 | 34 | 54* | 149 | 8 | -36 | -1
CN1CCc2cccc3c2[C@@H]1Cc1ccc(O)c(O)c1-3 | 74* | 28 | 593 | -7 | 9 | -1
c1ccc2c(N3CCOCC3)nc(-c3ccncc3)nc2c1 | 1 | 9 | 178 | -4 | 29 | 0
COc1ccc(S(=O)(=O)Nc2ccc(-n3cnnn3)cc2)cc1Br | 3 | / | / | -9 | / | -2
Cc1ccc(S(=O)(=O)N2CCOCC2)cc1C(=O)Nc1ccc2c(c1)CCC2 | 0 | 9 | i | 5 | -29 | -2
CC(=O)Oc1ccc(N(C(C)=O)S(=O)(=O)c2ccc(C)cc2)c2ccccc12 | 4 | / | 241 | -1 | / | -4
CCCCCCN(C(=O)CCl)c1ccccc1 | 1 | 7 | 395 | 8 | 3 | 18*
CCN(CC)Cc1c(C(=O)N/N=C/c2ccncc2)nnn1-c1nonc1N | 5 | / | 356 | 9 | / | -1
COc1ccc2c(c1)N(CC[C@H]1CCCCN1C)c1ccccc1S2 | / | 41* | / | / | -55 | /
Cc1ccc(Nc2nc(-c3cccnc3)nc3ccccc23)cc1 | 54 | 36 | 534 | 5 | -11 | -1
CN1CCc2c(sc3c2C(=O)NC(c2ccc4c(c2)OCO4)N3)C1 (configuration not stated) | 8 | 41* | i | -20 | / | 0
O=C(c1ccccc1)c1coc2c1C(=O)c1ccccc1C2=O | 14 | 26 | 154 | -7 | -69 | 1
CCCc1[nH]nc2c1C(CCC)C(C#N)=C(N)O2 (configuration not stated) | -1 | -1 | 774 | 5 | 7 | 0
COc1c2ccoc2cc2oc(=O)ccc12 | -9 | 10 | 465 | 12 | 2 | -1
COc1ccc(C(=O)N/N=C2\C(=O)c3c(C)cc(C)cc3CC2(C)C)cc1 | / | 53* | / | / | -12 | /
COc1ccc2c(c1)OC[C@H]1[C@H]2N2C(=O)c3cc(OC)c(OC)cc3NC(=O)[C@@]2(C)[C@H]1c1ccccc1 | -2 | / | 442 | 15 | / | 0
COc1ccccc1-n1cc(-c2ccc(Br)cc2)[nH]c1=S | -14 | / | 248 | 6 | / | 1
O/N=C/c1ccc2cccc(O)c2n1 | -2 | 6 | 296 | -4 | -5 | 0
CCOC(=O)C(C(=O)NCC1CCCO1)C1CCCCC1 (configuration not stated) | 2 | 11 | 314 | -4 | 23 | 0
O=C(CCl)N(CCc1ccccc1)CCc1ccccc1 | 5 | / | 589 | 5 | / | 8.3*
CC(=O)N=c1sc2nc3ccccc3nc2n1N(C(C)=O)C(C)=O | 0 | 81* | 129 | 14 | 24 | -1
Cc1ccccc1NC1=NC(=S)N(c2ccccc2)C12CCCCC2 | 4 | 9 | 231 | 10 | 62* | 1
CCOC(=O)CSc1ccc(-c2nc3ccccc3[nH]2)cn1 | -1 | 42*! | 91 | -3 | -49 | -1
Cn1c(O)c(/C=N/NC(=O)c2cc3ccccc3cc2O)c2ccccc21 | 83* | / | 274 | 7 | / | -4
Cc1cc(C)cc(Oc2nc(C(F)(F)F)nc3ccccc23)c1 | -6 | 9 | 453 | -19 | 61* | 2
